Measurements as given in ChEMBL document CHEMBL2021843, “Small peptide inhibitors of acetyl-peptide hydrolase having an uncommon mechanism of inhibition and a stable bent conformation” (J Med Chem, 2012).
Blank lines part the entries; values can stand above or below the compound they belong to. Activity calls are given as the source filed them. The calls are words filed in the database; no cut-off is given here.

Tests used:
[1] = target: T1, Acylamino-acid-releasing enzyme (Homo sapiens) (UniProt P13798); assay: Inhibition of APEH in human HeLa cells after 24 hrs; format: cell-based
T1 sequence (whole entry): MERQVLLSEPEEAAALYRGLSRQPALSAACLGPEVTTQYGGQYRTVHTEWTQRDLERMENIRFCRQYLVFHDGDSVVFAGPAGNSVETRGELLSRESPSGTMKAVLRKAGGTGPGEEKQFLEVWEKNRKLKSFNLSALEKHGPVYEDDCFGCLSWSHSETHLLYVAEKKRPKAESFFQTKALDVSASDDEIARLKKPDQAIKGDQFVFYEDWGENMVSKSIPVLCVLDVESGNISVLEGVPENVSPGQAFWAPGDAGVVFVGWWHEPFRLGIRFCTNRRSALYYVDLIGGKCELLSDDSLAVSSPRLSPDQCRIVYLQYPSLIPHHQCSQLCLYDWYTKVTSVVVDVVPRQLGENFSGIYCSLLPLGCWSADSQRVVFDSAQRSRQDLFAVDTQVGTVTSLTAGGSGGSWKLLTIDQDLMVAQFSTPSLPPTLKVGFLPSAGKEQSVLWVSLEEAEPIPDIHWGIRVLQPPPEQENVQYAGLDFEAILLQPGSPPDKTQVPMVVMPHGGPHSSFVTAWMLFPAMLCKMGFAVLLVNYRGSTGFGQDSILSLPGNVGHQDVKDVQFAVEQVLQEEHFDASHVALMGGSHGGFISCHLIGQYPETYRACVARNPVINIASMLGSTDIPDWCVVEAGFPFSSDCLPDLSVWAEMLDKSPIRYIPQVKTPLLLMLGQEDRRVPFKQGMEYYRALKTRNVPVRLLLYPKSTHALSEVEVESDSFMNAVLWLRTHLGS
How it was run: (§1)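 Melanoma A375 and cervical HeLa cells were exposed for 24 h to peptide at 50, 100 or 150 μM. Data are means ± SD.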

[2] = Inhibition of trypsin at 1 mM incubated for 30 mins prior to substrate addition by spectrophotometry
How it was run: (§2)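 Panel of proteases tested up to a maximal 1000 μM inhibitor, each at its own pH: carboxypeptidase Y pH 7.0; chymotrypsin, elastase and trypsin pH 8.0; subtilisin and proteinase K pH 7.5. IC50 and maximal % inhibition were recorded.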

[3] = Inhibition of elastase at 1 mM incubated for 30 mins prior to substrate addition by spectrophotometry; how it was run: as §2
[4] = target: T1, Acylamino-acid-releasing enzyme (Homo sapiens); assay: Inhibition of APEH in human A375 cells at 150 uM after 24 hrs; format: cell-based; settings: A-375; how it was run: as §1
[5] = target: T1, Acylamino-acid-releasing enzyme (Homo sapiens); assay: Inhibition of APEH in human HeLa cells at 150 uM after 24 hrs; format: cell-based; how it was run: as §1
[6] = Inhibition of proteinase K incubated for 30 mins prior to substrate addition by spectrophotometry; how it was run: as §2
A-375 [7] = assay: Cytotoxicity against human A375 cells assessed as LDH production at 50 to 150 uM after 24 hrs by spectrophotometry; format: functional, cell-based
How it was run: (§3)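 LDH release into culture medium after 24 h exposure of HeLa or A375 cells to peptide (50, 100, 150 μM). Medium from untreated cultures served as control, and medium from cells exposed to 1% Triton X-100 served as the 100% release positive control. Data are means ± SD.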

A-375 [8] = assay: Proapoptotic activity in human A375 cells assessed as caspase 3-mediated hydrolysis of Ac-DEVD-AMC at 100 uM after 24 hrs by fluorimetry; format: functional, cell-based
How it was run: (§4)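 Caspase 3 activity was measured fluorimetrically with a kit after 24 h exposure of HeLa or A375 cells to compound. It was expressed as fold increase over untreated culture. Data come from triplicate analyses in three experiments, given as means ± SD.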

[9] = Inhibition of chymotrypsin incubated for 30 mins prior to substrate addition by spectrophotometry; how it was run: as §2
[10] = target: T2, Acylamino-acid-releasing enzyme (Sus scrofa, UniProt P19205); assay: (§5) Inhibition of pig APEH using acetyl-Ala-pNA as substrate incubated for 2 mins prior to substrate addition by spectrophotometry
T2 sequence (P19205 whole entry): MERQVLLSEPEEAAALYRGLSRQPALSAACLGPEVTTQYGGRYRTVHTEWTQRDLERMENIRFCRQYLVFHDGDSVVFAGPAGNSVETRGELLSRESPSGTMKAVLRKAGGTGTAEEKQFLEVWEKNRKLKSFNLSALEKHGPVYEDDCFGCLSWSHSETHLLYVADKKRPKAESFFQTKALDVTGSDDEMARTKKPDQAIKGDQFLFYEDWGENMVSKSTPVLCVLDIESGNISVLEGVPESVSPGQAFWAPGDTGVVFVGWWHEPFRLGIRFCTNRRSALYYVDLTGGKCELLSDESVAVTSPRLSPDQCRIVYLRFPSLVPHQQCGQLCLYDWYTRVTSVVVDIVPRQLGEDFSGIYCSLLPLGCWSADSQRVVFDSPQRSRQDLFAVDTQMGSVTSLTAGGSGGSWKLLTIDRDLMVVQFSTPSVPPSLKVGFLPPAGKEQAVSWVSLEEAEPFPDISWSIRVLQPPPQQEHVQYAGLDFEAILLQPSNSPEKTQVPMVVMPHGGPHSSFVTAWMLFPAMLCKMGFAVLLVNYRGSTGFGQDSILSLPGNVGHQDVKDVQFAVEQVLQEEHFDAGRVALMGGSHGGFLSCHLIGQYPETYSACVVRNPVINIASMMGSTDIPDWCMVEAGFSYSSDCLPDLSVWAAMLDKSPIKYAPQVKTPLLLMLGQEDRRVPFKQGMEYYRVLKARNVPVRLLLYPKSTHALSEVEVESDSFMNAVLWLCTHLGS

[11] = target: T3, Acylamino-acid-releasing enzyme (Sus scrofa) (UniProt P19205); settings: 1 mM
T3 sequence (whole entry): T2 sequence (P19205 whole entry)

[12] = Inhibition of proteinase K at 1 mM incubated for 30 mins prior to substrate addition by spectrophotometry; how it was run: as §2
[13] = target: T3, Acylamino-acid-releasing enzyme (Sus scrofa); settings: 50 to 100 uM
[14] = target: T1, Acylamino-acid-releasing enzyme (Homo sapiens); assay: Inhibition of APEH in human A375 cells after 24 hrs; format: cell-based; settings: A-375; how it was run: as §1
HeLa [15] = assay: Cytotoxicity against human HeLa cells assessed as LDH production after 24 hrs by spectrophotometry; format: functional, cell-based; how it was run: as §3
A-375 [16] = assay: Proapoptotic activity in human A375 cells assessed as caspase 3-mediated hydrolysis of Ac-DEVD-AMC at 150 uM after 24 hrs by fluorimetry; format: functional, cell-based; how it was run: as §4
HeLa [17] = assay: Proapoptotic activity in human HeLa cells assessed as caspase 3-mediated hydrolysis of Ac-DEVD-AMC at 100 uM after 24 hrs by fluorimetry; format: functional, cell-based; how it was run: as §4
HeLa [18] = assay: Proapoptotic activity in human HeLa cells assessed as caspase 3-mediated hydrolysis of Ac-DEVD-AMC at 150 uM after 24 hrs by fluorimetry; format: functional, cell-based; how it was run: as §4
[19] = target: T3, Acylamino-acid-releasing enzyme (Sus scrofa); settings: 50 uM
[20] = Inhibition of chymotrypsin at 1 mM incubated for 30 mins prior to substrate addition by spectrophotometry; how it was run: as §2
[21] = Inhibition of trypsin incubated for 30 mins prior to substrate addition by spectrophotometry; how it was run: as §2
[22] = Inhibition of carboxypeptidase Y incubated for 30 mins prior to substrate addition by spectrophotometry; how it was run: as §2
[23] = target: T3, Acylamino-acid-releasing enzyme (Sus scrofa); settings: 150 uM
HeLa [24] = assay: Cytotoxicity against human HeLa cells assessed as LDH production at 50 to 150 uM after 24 hrs by spectrophotometry; format: functional, cell-based; how it was run: as §3
[25] = Inhibition of subtilisin incubated for 30 mins prior to substrate addition by spectrophotometry; how it was run: as §2
[26] = Inhibition of carboxypeptidase Y at 1 mM incubated for 30 mins prior to substrate addition by spectrophotometry; how it was run: as §2
[27] = Inhibition of subtilisin at 1 mM incubated for 30 mins prior to substrate addition by spectrophotometry; how it was run: as §2
[28] = Inhibition of elastase incubated for 30 mins prior to substrate addition by spectrophotometry; how it was run: as §2
[29] = target: T3, Acylamino-acid-releasing enzyme (Sus scrofa); assay: as §5
HeLa [30] = assay: Cytotoxicity against human HeLa cells assessed as LDH production at 100 uM after 24 hrs by spectrophotometry; format: functional; how it was run: as §3
HeLa [31] = assay: Proapoptotic activity in human HeLa cells assessed as caspase 3-mediated hydrolysis of Ac-DEVD-AMC at 30 uM after 24 hrs by fluorimetry relative to untreated control; format: functional; how it was run: as §4
HeLa [32] = assay: Proapoptotic activity in human HeLa cells assessed as caspase 3-mediated hydrolysis of Ac-DEVD-AMC at 50 uM after 24 hrs by fluorimetry relative to untreated control; format: functional; how it was run: as §4

inhibition [1]: Dose-dependent effect | Imax [2]: < 1% | Imax [3]: < 1% | Imax [4]: 50% | Imax [5]: 80% | IC50 [6]: > 1000 µM | IC50 [9]: > 1000 µM | IC50 [10]: 98 µM | Ki [10]: 24 µM | Imax [11]: 72% | Imax [12]: < 1% | inhibition [13]: Active | inhibition [14]: Dose-dependent effect | inhibition [19]: > 25% | Imax [20]: < 1% | IC50 [21]: > 1000 µM | IC50 [22]: 210 µM | Imax [23]: 72% | IC50 [25]: > 1000 µM | Imax [26]: 30% | Imax [27]: < 1% | IC50 [28]: > 1000 µM
SMILES: CSCC[C@@H](NC(=O)[C@@H](CC(C)C)NC(=O)C(F)(F)F)C(=O)N1CCC[C@@H]1C(=O)N[C@H](Cc1cnc[nH]1)C(N)=O
Activity (A-375 [7]): inactive | Activity (A-375 [8]): Active | Activity (HeLa [15]): inactive | Activity (A-375 [16]): Active | Activity (HeLa [17]): Active | Activity (HeLa [18]): Active | Activity (HeLa [24]): inactive

inhibition [29]: inactive
SMILES: CSCC[C@@H](NC(=O)[C@H](N)CC(C)C)C(=O)N1CCC[C@@H]1C(=O)N[C@H](Cc1cnc[nH]1)C(N)=O

inhibition [29]: inactive
SMILES: CSCC[C@@H](NC(=O)[C@@H](CC(C)C)NC(C)=O)C(=O)N1CCC[C@@H]1C(=O)N[C@H](Cc1cnc[nH]1)C(N)=O

Continued, compound first:

SMILES: CSCC[C@@H](NC(=O)[C@@H](CC(C)C)NC(=O)C(F)(F)F)C(=O)N1CCC[C@@H]1C(=O)N[C@H](CC(=O)O)C(N)=O
Activity (HeLa [15]): inactive

SMILES: CC[C@@H](C)[C@@H](O)[C@H](C)C(=O)[C@H](C)/C=C(\C)C[C@H](C)[C@@H]1OC(=O)[C@H]1CC [EBELACTONE B]
Activity (HeLa [15]): Dose-dependent effect | Activity (HeLa [30]): 28% | fold change (FC) (HeLa [31]): 5 | fold change (FC) (HeLa [32]): 5
